Test results taken from ChEMBL document CHEMBL1128400, “Synthesis of some 2-aryl-1,2,4-triazolo[1,5-c][1,3]benzoxazin-5-ones as tools to define the essential pharmacophoric descriptors of a benzodiazepine receptor ligand” (J Med Chem, 1995).

Tests used:
[1] = Binding affinity at bovine Benzodiazepine receptor by [3H]flunitrazepam displacement.
In short: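 [3H]flunitrazepam displacement; IC50 from log-probit plots, converted to Ki. Run for compounds giving enough inhibition in a 10 μM screen.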

[2] = target: T1, GABA-A receptor; anion channel (Bos taurus) (UniProt P10063+P08220+P20237+P08219+P10064+P22300); test: GABA ratio (where GABA ratio = IC50 (compound) / IC50 (compound + 10 uM GABA)).; assay type: protein-complex assay
In short: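 Ratio of IC50 for [3H]flunitrazepam displacement measured without GABA to IC50 measured with 10 μM GABA. Used as a rough in vitro gauge of intrinsic activity. Five independent experiments.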

[3] = target: T1, GABA-A receptor; anion channel (Bos taurus); test: Inhibition of [3H]flunitrazepam binding to GABA-A benzodiazepine receptor of bovine brain membranes at 10e-5 M; assay type: cell membranes
In short: (§1)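 Percent inhibition of [3H]flunitrazepam binding, with test compound at 10 μM. Ethanol used as solvent in one case.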

[4] = target: T1, GABA-A receptor; anion channel (Bos taurus); test: inhibition of [3H]flunitrazepam binding to GABA-A benzodiazepine receptor of bovine brain membranes; assay type: cell membranes; conditions: concentration not given here
[5] = target: T1, GABA-A receptor; anion channel (Bos taurus); test: Percentage inhibition of [3H]flunitrazepam binding to GABA-A benzodiazepine receptor of bovine brain membranes; assay type: cell membranes; conditions: concentration not given here; in short: as §1

Structure (SMILES) | Ki [1] [nM] | GR [2] | inhibition [3] [%] | inhibition [4] [%] | inhibition [5] [%]
O=c1oc2ccccc2c2nc(-c3ccccc3F)nn12 | 15.3 | 0.95 | – | – | –
O=c1oc2ccc(Cl)cc2c2nc(-c3ccccc3)nn12 | 568 | 0.78 | – | – | –
O=c1oc2ccccc2c2nc(-c3ccccc3)nn12 | 132 | 0.98 | – | – | –
COc1ccc2c(c1)oc(=O)n1nc(-c3ccccc3F)nc21 | – | – | 45 | – | –
O=c1oc2ccc(Cl)cc2c2nc(-c3cccc(F)c3F)nn12 | 11.8 | 1.11 | – | – | –
O=c1oc2cc(Cl)ccc2c2nc(-c3ccccc3F)nn12 | – | – | – | 47 | –
O=c1oc2ccc(Cl)cc2c2nc(-c3c(F)cccc3F)nn12 | 42.2 | 0.76 | – | – | –
CCOC(=O)c1nc2c3ccccc3oc(=O)n2n1 | 120 | 0.81 | – | – | –
O=c1oc2ccc(Cl)cc2c2nc(-c3ccoc3)nn12 | 105 | 0.8 | – | – | –
O=c1oc2ccccc2c2nc(-c3ccc(Cl)cc3)nn12 | – | – | – | – | 0
CCOC(=O)c1nc2c3cc(Cl)ccc3oc(=O)n2n1 | 125 | 1.2 | – | – | –
O=c1oc2ccccc2c2nc(-c3ccco3)nn12 | 27.9 | 0.84 | – | – | –
COc1ccc(-c2nc3c4cc(Cl)ccc4oc(=O)n3n2)cc1 | 72.8 | 0.5 | – | – | –
O=c1oc2ccc(Cl)cc2c2nc(-c3ccco3)nn12 | 62.3 | 0.9 | – | – | –
COc1ccc2oc(=O)n3nc(-c4ccccc4F)nc3c2c1 | 43.7 | 1.13 | – | – | –
O=c1oc2ccc(Cl)cc2c2nc(-c3ccsc3)nn12 | 211 | 1.02 | – | – | –
O=c1oc2ccccc2c2nc(-c3cccs3)nn12 | 32.1 | 0.98 | – | – | –
O=c1oc2ccc(Cl)cc2c2nc(-c3ccc(Cl)cc3)nn12 | – | – | – | 3 | –
O=c1oc2ccc(Cl)cc2c2nc(-c3cccs3)nn12 | 100 | 0.8 | – | – | –
O=c1oc2ccc(Cl)cc2c2nc(-c3ccccc3F)nn12 | 5.2 | 0.9 | – | – | –
Cc1ccc2oc(=O)n3nc(-c4ccccc4F)nc3c2c1 | 44.8 | 0.84 | – | – | –
COc1ccc(-c2nc3c4ccccc4oc(=O)n3n2)cc1 | 300 | 1.31 | – | – | –
